Consider five compounds from ChEMBL document CHEMBL1152709, “Tricyclic HIV integrase inhibitors: VI. SAR studies of 'benzyl flipped' C3-substituted pyrroloquinolines” (Bioorg Med Chem Lett, 2009).

By IC50 is commonly meant the midpoint of a concentration-inhibition curve. By EC50 is commonly meant the concentration at which the effect is half-maximal. Usually clearance stands for the rate of elimination divided by the concentration. For orientation: bioavailability means dose-corrected exposure relative to a reference, in per cent. The low end stands for little systemic uptake, the high end for much systemic uptake. As usually defined, the half-life is the time in which the quantity being followed falls by half.

Data set [1] deals with Human immunodeficiency virus type 1 integrase (Human immunodeficiency virus 1, UniProt Q7ZJM1). Kind of data set: Inhibition of HIV1 HXB2 integrase strand transfer activity by microtiter assay. In a few lines: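 Strand transfer measured in a microtiter format using DIG-tagged target DNA, detected with anti-DIG antibody–horseradish peroxidase conjugate. IC50 reported in nM as the mean of at least two experiments.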

Data set [2] deals with Human immunodeficiency virus 1. In words: Antiviral activity against HIV1 3B infected in human MT2 cells after 5 days by cell-titer assay in presence of 10% FBS. Format: functional, organism-based. The note with it: Human immunodeficiency virus 1, 3B, MT2, 120 h. In a few lines: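 MT-2 cells infected with HIV-1 IIIB (m.o.i. 0.01, 3 h), then about 1.5 × 10⁴ cells per well added to 9 concentrations of 5-fold serially diluted drug in triplicate, in culture medium with 10% FBS. Incubated 5 days at 37 °C. Viability read by CellTiter-Glo chemiluminescence after 10 min lysis at room temperature. Values are means of at least two experiments.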

The nature of data set [3]: Clearance in iv dosed dog at pH 3.3. Particulars: in vivo. Format: ADME, organism-based, Canis lupus familiaris. In a few lines:
(§1)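 Parent compound given i.v. as a solution in EtOH, PG, PEG400 and citric acid at pH 3.3. Total body clearance and T½ were derived from the i.v. group. Values are the mean of three animals per study.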

Data set [4] is described as follows: Oral bioavailability in rat at pH 2.2. The note with it: in vivo. Format: ADME, organism-based. The procedure, abridged:
(§2)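 Oral dosing of parent compound as a solution in EtOH, PG, PEG400 and citric acid at pH 2.2, alongside an i.v. group (pH 3.3). F (%) was calculated from p.o. versus i.v. AUC. Values are the mean of three animals per study.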

Data set [5] can be described thus: Oral bioavailability in dog at pH 2.2. It counts as ADME, organism-based, Canis lupus familiaris. The note with it: in vivo. In a few lines: as §2
A short description of data set [6]: Clearance in iv dosed rat at pH 3.3. Format: ADME, organism-based. The note with it: in vivo. The procedure, abridged: as §1
Data set [7] is described as follows: Half life in iv dosed dog at pH 3.3. Format: ADME, organism-based, Canis lupus familiaris. The note with it: in vivo. The procedure, abridged: as §1
Data set [8] relates to Human immunodeficiency virus 1. Kind of data set: Antiviral activity against HIV1 3B infected in human MT2 cells after 5 days by cell-titer method in presence of human serum albumin and alpha1-acid glycoprotein. Format: functional, organism-based. Particulars: Human immunodeficiency virus 1, 3B, MT2, 120 h. The procedure, abridged:
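Same MT-2/HIV-1 IIIB assay (m.o.i. 0.01, 5 days at 37 °C, CellTiter-Glo read-out), run in 10% FBS with or without HSA (35 mg/ml) or α1-AGP (1.5 mg/ml). The combined-protein (serum-adjusted) EC₅₀ was calculated from the EC₅₀ values with each protein alone, using an equation derived from competitive binding assumptions.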

Data set [9] in a line: Half life in iv dosed rat at pH 3.3. Particulars: in vivo. Format: ADME, organism-based. In a few lines:
as §1

Human immunodeficiency virus type 1 integrase, sequence (Q7ZJM1 whole entry): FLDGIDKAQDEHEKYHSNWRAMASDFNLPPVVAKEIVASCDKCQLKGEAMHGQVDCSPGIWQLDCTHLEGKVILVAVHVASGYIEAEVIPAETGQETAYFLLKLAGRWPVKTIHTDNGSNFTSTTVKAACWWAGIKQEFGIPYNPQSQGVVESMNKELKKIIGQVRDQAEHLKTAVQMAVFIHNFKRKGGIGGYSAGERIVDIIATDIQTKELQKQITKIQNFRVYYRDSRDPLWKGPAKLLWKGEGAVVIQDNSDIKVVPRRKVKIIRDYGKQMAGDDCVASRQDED

In the case of `COc1c2c(c(O)c3ncc(Cc4ccc(F)cc4)cc13)C(=O)N(Cc1ccc(F)cc1)C2`, in [1], the IC50 came out at 600 nM. Besides, the EC50 in [2] turned out to be 105 nM.
In [1], `CN1Cc2c(c(O)c3ncc(Cc4ccc(F)cc4)cc3c2N(C)S(C)(=O)=O)C1=O` came in with a 50% inhibitory concentration (IC50) of 80 nM. In addition, the results for the clearance in data set [3] and in [6] were 2.17 mL/min/kg and 8.17 mL/min/kg, respectively. Besides, the bioavailability was 12% in data set [4] and 47% in data set [5]. In addition, the figures for the half-life in [7] and in data set [9] were 4.4 h and 0.4 h, respectively. Also, the EC50 was found to be 7 nM in data set [8] and 2 nM in data set [2].
Turning to `COc1c2c(c(O)c3ncc(Cc4ccc(F)cc4)cc13)C(=O)N(C)C2`, the IC50 in data set [1] was 100 nM. The EC50 in [2] was 20 nM.
In [1], `COc1c2c(c(O)c3ncc(Cc4ccc(F)cc4)cc13)C(=O)NC2` displayed an IC50 of 14 nM. Also, the EC50 in data set [8] was determined as 27 nM; in data set [2] it was 16 nM.
The compound `CN1Cc2c(c(O)c3ncc(Cc4ccc(F)c(Cl)c4)cc3c2N(C)S(C)(=O)=O)C1=O` registered an IC50 in data set [1] of 265 nM. Also, the clearance in [3] is 2 mL/min/kg; in data set [6], 3.67 mL/min/kg. In addition, the bioavailability in data set [4] turned out to be 11%; in data set [5], 60%. Further, the half-life in data set [7] is 8.8 h; in data set [9], 1.7 h. Besides, the figures for the EC50 in data set [8] and in [2] were 35 nM and 1.1 nM, respectively.
